Values after ≈ are worked out from the molar mass of the structure shown. Where a SMILES comes first, the peptide text is derived from it. [ ]: non-standard residue; d: D form. Orn = NCCC[C@H](N)C(=O)O
Tests used:
Bacillus subtilis = test: Antibacterial activity against Bacillus subtilis NBRC 3513 after overnight incubation by medium dilution method; assay type: functional
In short: (§1)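 MIC by medium dilution with an inoculum of 10⁶ organisms per ml. Value is the minimum inhibitory concentration.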

Priestia megaterium = test: Antibacterial activity against Bacillus megaterium ATCC 19213 after overnight incubation by medium dilution method; assay type: functional; in short: as §1
[1] = system: Staphylococcus epidermidis; test: Antibacterial activity against Staphylococcus epidermidis NBRC 12993 after overnight incubation by medium dilution method; assay type: functional; in short: as §1
Staphylococcus aureus = test: Antibacterial activity against Staphylococcus aureus NBRC 12732 after overnight incubation by medium dilution method; assay type: functional; in short: as §1
Pseudomonas aeruginosa = test: Antibacterial activity against Pseudomonas aeruginosa NBRC 3080 after overnight incubation by medium dilution method; assay type: functional; in short: as §1
Escherichia coli = test: Antibacterial activity against Escherichia coli NBRC l2734 after overnight incubation by medium dilution method; assay type: functional; in short: as §1
[2] = Cytotoxicity against human RBC assessed induction of hemolysis at […] after 30 mins microtiter plate reader analysis; assay type: cell-based; settings: erythrocyte, 0.5 h

| MIC (Bacillus subtilis) | MIC (Priestia megaterium) | MIC [1] | MIC (Staphylococcus aureus) | MIC (Pseudomonas aeruginosa) | MIC (Escherichia coli) | Compound | Activity [2] |
| --- | --- | --- | --- | --- | --- | --- | --- |
| > 100 µg/mL | > 100 µg/mL | > 100 µg/mL | > 100 µg/mL | > 100 µg/mL | > 100 µg/mL | CC(C)C[C@@H]1NC(=O)[C@H](CCCN)NC(=O)[C@H](CCCCN)NC(=O)[C@@H](Cc2ccc(O)cc2)NC(=O)[C@@H]2CCCN2C(=O)[C@@H](Cc2ccccc2)NC(=O)[C@H](CC(C)C)NC(=O)[C@H](CCCN)NC(=O)[C@H](CCCCN)NC(=O)[C@@H](Cc2ccc(O)cc2)NC(=O)[C@@H]2CCCN2C(=O)[C@@H](Cc2ccccc2)NC1=O | Non-toxic |
| 6.25 µg/mL (≈ 4.26 µM) | 6.25 µg/mL (≈ 4.26 µM) | 12.5 µg/mL (≈ 8.52 µM) | 6.25 µg/mL (≈ 4.26 µM) | 100 µg/mL (≈ 68.1 µM) | 100 µg/mL (≈ 68.1 µM) | CC(C)C[C@@H]1NC(=O)[C@H](CCCN)NC(=O)[C@H](C(C)C)NC(=O)[C@@H](Cc2ccc(O)cc2)NC(=O)[C@@H]2CCCN2C(=O)[C@@H](Cc2ccccc2)NC(=O)[C@H](CC(C)C)NC(=O)[C@H](CCCN)NC(=O)[C@H](C(C)C)NC(=O)[C@@H](Cc2ccc(O)cc2)NC(=O)[C@@H]2CCCN2C(=O)[C@@H](Cc2ccccc2)NC1=O [GRATISIN] | Toxic |
| > 50 µg/mL | > 50 µg/mL | > 50 µg/mL | > 50 µg/mL | > 50 µg/mL | > 50 µg/mL | CC(C)C[C@@H]1NC(=O)[C@H](C)NC(=O)[C@H](C(C)C)NC(=O)[C@@H](Cc2ccc(O)cc2)NC(=O)[C@@H]2CCCN2C(=O)[C@@H](Cc2ccccc2)NC(=O)[C@H](CC(C)C)NC(=O)[C@H](C)NC(=O)[C@H](C(C)C)NC(=O)[C@@H](Cc2ccc(O)cc2)NC(=O)[C@@H]2CCCN2C(=O)[C@@H](Cc2ccccc2)NC1=O | Non-toxic |
| 12.5 µg/mL (≈ 8.85 µM) | 12.5 µg/mL (≈ 8.85 µM) | 25 µg/mL (≈ 17.7 µM) | 6.25 µg/mL (≈ 4.43 µM) | > 100 µg/mL | > 100 µg/mL | CC(C)C[C@@H]1NC(=O)[C@H](CCCN)NC(=O)[C@H](C)NC(=O)[C@@H](Cc2ccc(O)cc2)NC(=O)[C@@H]2CCCN2C(=O)[C@@H](Cc2ccccc2)NC(=O)[C@H](CC(C)C)NC(=O)[C@H](CCCN)NC(=O)[C@H](C)NC(=O)[C@@H](Cc2ccc(O)cc2)NC(=O)[C@@H]2CCCN2C(=O)[C@@H](Cc2ccccc2)NC1=O | Non-toxic |
| 6.25 µg/mL (≈ 3.94 µM) | 6.25 µg/mL (≈ 3.94 µM) | 6.25 µg/mL (≈ 3.94 µM) | 6.25 µg/mL (≈ 3.94 µM) | 50 µg/mL (≈ 31.5 µM) | 12.5 µg/mL (≈ 7.88 µM) | CC(C)C[C@@H]1NC(=O)[C@H](CCCN)NC(=O)[C@H](C(C)C)NC(=O)[C@@H](Cc2ccc(O)cc2)NC(=O)[C@H](CCCNC(=N)N)NC(=O)[C@@H](Cc2ccccc2)NC(=O)[C@H](CC(C)C)NC(=O)[C@H](CCCN)NC(=O)[C@H](C(C)C)NC(=O)[C@@H](Cc2ccc(O)cc2)NC(=O)[C@H](CCCNC(=N)N)NC(=O)[C@@H](Cc2ccccc2)NC1=O | Non-toxic |
| > 100 µg/mL | > 100 µg/mL | > 100 µg/mL | > 100 µg/mL | > 100 µg/mL | > 100 µg/mL | CC(C)C[C@@H]1NC(=O)[C@H](CCCN)NC(=O)[C@H](C(C)C)NC(=O)[C@@H](Cc2ccc(O)cc2)NC(=O)[C@@H]2CCCN2C(=O)[C@@H](C)NC(=O)[C@H](CC(C)C)NC(=O)[C@H](CCCN)NC(=O)[C@H](C(C)C)NC(=O)[C@@H](Cc2ccc(O)cc2)NC(=O)[C@@H]2CCCN2C(=O)[C@@H](C)NC1=O | Non-toxic |
| 12.5 µg/mL (≈ 9.74 µM) | 12.5 µg/mL (≈ 9.74 µM) | 25 µg/mL (≈ 19.5 µM) | 12.5 µg/mL (≈ 9.74 µM) | > 100 µg/mL | > 100 µg/mL | CC(C)C[C@@H]1NC(=O)[C@H](CCCN)NC(=O)[C@H](C(C)C)NC(=O)[C@@H](C)NC(=O)[C@@H]2CCCN2C(=O)[C@@H](Cc2ccccc2)NC(=O)[C@H](CC(C)C)NC(=O)[C@H](CCCN)NC(=O)[C@H](C(C)C)NC(=O)[C@@H](C)NC(=O)[C@@H]2CCCN2C(=O)[C@@H](Cc2ccccc2)NC1=O (cyclo(L[dF]P[dA]V[Orn]L[dF]P[dA]V[Orn])) | Non-toxic |
| 12.5 µg/mL (≈ 8.83 µM) | 25 µg/mL (≈ 17.7 µM) | 50 µg/mL (≈ 35.3 µM) | 12.5 µg/mL (≈ 8.83 µM) | > 100 µg/mL | > 100 µg/mL | CC(C)C[C@@H]1NC(=O)[C@H](CCCN)NC(=O)[C@H](C(C)C)NC(=O)[C@@H](Cc2ccc(O)cc2)NC(=O)[C@H](C)NC(=O)[C@@H](Cc2ccccc2)NC(=O)[C@H](CC(C)C)NC(=O)[C@H](CCCN)NC(=O)[C@H](C(C)C)NC(=O)[C@@H](Cc2ccc(O)cc2)NC(=O)[C@H](C)NC(=O)[C@@H](Cc2ccccc2)NC1=O | Non-toxic |
| 100 µg/mL (≈ 72.3 µM) | 100 µg/mL (≈ 72.3 µM) | > 100 µg/mL | 100 µg/mL (≈ 72.3 µM) | > 100 µg/mL | > 100 µg/mL | CC(C)[C@@H]1NC(=O)[C@@H](Cc2ccc(O)cc2)NC(=O)[C@@H]2CCCN2C(=O)[C@@H](Cc2ccccc2)NC(=O)[C@H](C)NC(=O)[C@H](CCCN)NC(=O)[C@H](C(C)C)NC(=O)[C@@H](Cc2ccc(O)cc2)NC(=O)[C@@H]2CCCN2C(=O)[C@@H](Cc2ccccc2)NC(=O)[C@H](C)NC(=O)[C@H](CCCN)NC1=O | Non-toxic |
| 25 µg/mL (≈ 17.3 µM) | 50 µg/mL (≈ 34.5 µM) | 50 µg/mL (≈ 34.5 µM) | 12.5 µg/mL (≈ 8.63 µM) | > 100 µg/mL | > 100 µg/mL | CC(C)C[C@@H]1NC(=O)[C@H](CCCN)NC(=O)[C@H](C(C)C)NC(=O)[C@@H](Cc2ccc(O)cc2)NC(=O)[C@H](CO)NC(=O)[C@@H](Cc2ccccc2)NC(=O)[C@H](CC(C)C)NC(=O)[C@H](CCCN)NC(=O)[C@H](C(C)C)NC(=O)[C@@H](Cc2ccc(O)cc2)NC(=O)[C@H](CO)NC(=O)[C@@H](Cc2ccccc2)NC1=O | Non-toxic |
| 6.25 µg/mL (≈ 4.09 µM) | 6.25 µg/mL (≈ 4.09 µM) | 6.25 µg/mL (≈ 4.09 µM) | 6.25 µg/mL (≈ 4.09 µM) | 100 µg/mL (≈ 65.4 µM) | 25 µg/mL (≈ 16.3 µM) | CC(C)C[C@@H]1NC(=O)[C@H](CCCN)NC(=O)[C@H](C(C)C)NC(=O)[C@@H](Cc2ccc(O)cc2)NC(=O)[C@H](CCCCN)NC(=O)[C@@H](Cc2ccccc2)NC(=O)[C@H](CC(C)C)NC(=O)[C@H](CCCN)NC(=O)[C@H](C(C)C)NC(=O)[C@@H](Cc2ccc(O)cc2)NC(=O)[C@H](CCCCN)NC(=O)[C@@H](Cc2ccccc2)NC1=O | Non-toxic |

Source: ChEMBL document CHEMBL1641423, “Novel gratisin derivatives with high antimicrobial activity and low hemolytic activity” (Bioorg Med Chem Lett, 2011)
